Data as given in ChEMBL document CHEMBL4834437, “Improvement of Oral Bioavailability of Pyrazolo-Pyridone Inhibitors of the Interaction of DCN1/2 and UBE2M” (J Med Chem, 2021).

Columns and labels:
[1] = mouse, in vivo, po, 50 mg/kg, 24 h
[2] = Oral bioavailability in C57BL/6 mouse at 50 mg/kg administered as single dose measured up to 24 hrs by LC/MS analysis; assay type: ADME, organism-based; settings: in vivo
Method in brief: (§1)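 Single dose given to mice either intravenously at 15 mg/kg or orally at 50 mg/kg. Plasma drug concentration was followed over 24 h. Concentrations below LLOQ were reported as half LLOQ.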

[3] = AUC in C57BL/6 mouse at 50 mg/kg, po administered as single dose measured up to 24 hrs by LC/MS analysis; assay type: ADME, organism-based; parameters: route oral, dose 50 mg/kg, time <=24; settings: in vivo
Method in brief: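 Plasma drug concentration followed over 24 h. Concentrations below LLOQ were entered as half LLOQ. The same formulation was used for a separate intravenous arm at 15 mg/kg.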

[4] = Toxicity in C57BL/6 mouse assessed as effect on potassium level at 200 mg/kg, po administered as single dose measured after 48 hrs; assay type: organism-based; settings: in vivo
[5] = Toxicity in C57BL/6 mouse assessed as effect on ALT level at 200 mg/kg, po administered as single dose measured after 48 hrs; assay type: organism-based; settings: in vivo
[6] = Toxicity in C57BL/6 mouse assessed as effect on phosphorous level at 50 mg/kg, po administered as 10 consecutive doses measured after 48 hrs; assay type: organism-based; settings: in vivo
[7] = Toxicity in C57BL/6 mouse assessed as effect on creatinine level at 50 mg/kg, po administered as 10 consecutive doses measured after 48 hrs; assay type: organism-based; settings: in vivo
[8] = Toxicity in C57BL/6 mouse assessed as effect on chloride level at 50 mg/kg, po administered as 10 consecutive doses measured after 48 hrs; assay type: organism-based; settings: in vivo
[9] = Toxicity in C57BL/6 mouse assessed as effect on potassium level at 50 mg/kg, po administered as 10 consecutive doses measured after 48 hrs; assay type: organism-based; settings: in vivo
[10] = Toxicity in C57BL/6 mouse assessed as effect on cholesterol level at 200 mg/kg, po administered as single dose measured after 48 hrs; assay type: organism-based; settings: in vivo
[11] = Toxicity in C57BL/6 mouse assessed as effect on alkaline phosphatase level at 50 mg/kg, po administered as 10 consecutive doses measured after 48 hrs; assay type: organism-based; settings: in vivo
[12] = Toxicity in C57BL/6 mouse assessed as effect on Na/K ratio at 50 mg/kg, po administered as 10 consecutive doses measured after 48 hrs; assay type: organism-based; settings: in vivo
[13] = Toxicity in C57BL/6 mouse assessed as effect on BUN/creatinine ratio at 200 mg/kg, po administered as single dose measured after 48 hrs; assay type: organism-based; settings: in vivo
[14] = Toxicity in C57BL/6 mouse assessed as effect on albumin level at 50 mg/kg, po administered as 10 consecutive doses measured after 48 hrs; assay type: organism-based; settings: in vivo
[15] = Toxicity in C57BL/6 mouse assessed as effect on monocyte level at 50 mg/kg, po administered as 10 consecutive doses measured after 48 hrs; assay type: organism-based; settings: in vivo
[16] = Toxicity in C57BL/6 mouse assessed as effect on A/G ratio at 50 mg/kg, po administered as 10 consecutive doses measured after 48 hrs; assay type: organism-based; settings: in vivo
[17] = Toxicity in C57BL/6 mouse assessed as effect on platelet level at 50 mg/kg, po administered as 10 consecutive doses measured after 48 hrs; assay type: organism-based; settings: in vivo
[18] = Toxicity in C57BL/6 mouse assessed as effect on BUN at 200 mg/kg, po administered as single dose measured after 48 hrs; assay type: organism-based; settings: in vivo
[19] = Toxicity in C57BL/6 mouse assessed as effect on sodium level at 200 mg/kg, po administered as single dose measured after 48 hrs; assay type: organism-based; settings: in vivo
[20] = Toxicity in C57BL/6 mouse assessed as effect on basophil level at 50 mg/kg, po administered as 10 consecutive doses measured after 48 hrs; assay type: organism-based; settings: in vivo
[21] = Toxicity in C57BL/6 mouse assessed as effect on calcium level at 50 mg/kg, po administered as 10 consecutive doses measured after 48 hrs; assay type: organism-based; settings: in vivo
[22] = Toxicity in C57BL/6 mouse assessed as effect on BUN at 50 mg/kg, po administered as 10 consecutive doses measured after 48 hrs; assay type: organism-based; settings: in vivo
[23] = Toxicity in C57BL/6 mouse assessed as effect on total bilirubin level at 200 mg/kg, po administered as single dose measured after 48 hrs; assay type: organism-based; settings: in vivo
[24] = Toxicity in C57BL/6 mouse assessed as effect on glucose level at 50 mg/kg, po administered as 10 consecutive doses measured after 48 hrs; assay type: organism-based; settings: in vivo
[25] = Toxicity in C57BL/6 mouse assessed as effect on AST level at 200 mg/kg, po administered as single dose measured after 48 hrs; assay type: organism-based; settings: in vivo
[26] = Toxicity in C57BL/6 mouse assessed as effect on WBC level at 50 mg/kg, po administered as 10 consecutive doses measured after 48 hrs; assay type: organism-based; settings: in vivo
[27] = Toxicity in C57BL/6 mouse assessed as effect on MCHC level at 50 mg/kg, po administered as 10 consecutive doses measured after 48 hrs; assay type: organism-based; settings: in vivo
[28] = Toxicity in C57BL/6 mouse assessed as effect on A/G ratio at 200 mg/kg, po administered as single dose measured after 48 hrs; assay type: organism-based; settings: in vivo
[29] = Toxicity in C57BL/6 mouse assessed as effect on chloride level at 200 mg/kg, po administered as single dose measured after 48 hrs; assay type: organism-based; settings: in vivo
[30] = Toxicity in C57BL/6 mouse assessed as effect on alkaline phosphatase level at 200 mg/kg, po administered as single dose measured after 48 hrs; assay type: organism-based; settings: in vivo
[31] = Toxicity in C57BL/6 mouse assessed as effect on BUN/creatinine ratio at 50 mg/kg, po administered as 10 consecutive doses measured after 48 hrs; assay type: organism-based; settings: in vivo
[32] = Toxicity in C57BL/6 mouse assessed as effect on glucose level at 200 mg/kg, po administered as single dose measured after 48 hrs; assay type: organism-based; settings: in vivo
[33] = Toxicity in po dosed C57BL/6 mouse assessed as maximum tolerated dose administered as single dose measured after 48 hrs; assay type: organism-based; settings: in vivo
[34] = Toxicity in C57BL/6 mouse assessed as effect on globulin level at 50 mg/kg, po administered as 10 consecutive doses measured after 48 hrs; assay type: organism-based; settings: in vivo
[35] = Toxicity in C57BL/6 mouse assessed as effect on AST level at 50 mg/kg, po administered as 10 consecutive doses measured after 48 hrs; assay type: organism-based; settings: in vivo
[36] = Toxicity in C57BL/6 mouse assessed as effect on eosinophil level at 50 mg/kg, po administered as 10 consecutive doses measured after 48 hrs; assay type: organism-based; settings: in vivo
[37] = Toxicity in C57BL/6 mouse assessed as effect on Na/K ratio at 200 mg/kg, po administered as single dose measured after 48 hrs; assay type: organism-based; settings: in vivo
[38] = Toxicity in C57BL/6 mouse assessed as effect on CPK level at 200 mg/kg, po administered as single dose measured after 48 hrs; assay type: organism-based; settings: in vivo
[39] = Toxicity in C57BL/6 mouse assessed as effect on sodium level at 50 mg/kg, po administered as 10 consecutive doses measured after 48 hrs; assay type: organism-based; settings: in vivo
[40] = Toxicity in C57BL/6 mouse assessed as effect on creatinine level at 200 mg/kg, po administered as single dose measured after 48 hrs; assay type: organism-based; settings: in vivo
[41] = Toxicity in C57BL/6 mouse assessed as effect on ALT level at 50 mg/kg, po administered as 10 consecutive doses measured after 48 hrs; assay type: organism-based; settings: in vivo
[42] = Toxicity in C57BL/6 mouse assessed as effect on cholesterol level at 50 mg/kg, po administered as 10 consecutive doses measured after 48 hrs; assay type: organism-based; settings: in vivo
[43] = Toxicity in C57BL/6 mouse assessed as effect on HCT level at 50 mg/kg, po administered as 10 consecutive doses measured after 48 hrs; assay type: organism-based; settings: in vivo
[44] = Toxicity in C57BL/6 mouse assessed as effect on phosphorous level at 200 mg/kg, po administered as single dose measured after 48 hrs; assay type: organism-based; settings: in vivo
[45] = Toxicity in C57BL/6 mouse assessed as effect on total bilirubin level at 50 mg/kg, po administered as 10 consecutive doses measured after 48 hrs; assay type: organism-based; settings: in vivo
[46] = Toxicity in C57BL/6 mouse assessed as effect on albumin level at 200 mg/kg, po administered as single dose measured after 48 hrs; assay type: organism-based; settings: in vivo
in vivo = settings: C57BL/6, mouse, plasma
HCC95 = experiment: Inhibition of colony formation in human HCC95 cells at 10 uM measured after 10 days by nitroblue tetrazolium chloride reagent based assay relative to control; settings: HCC95, 240 h
[47] = Toxicity in po dosed C57BL/6 mouse assessed as maximum tolerated dose administered as 10 consecutive doses measured after 48 hrs; assay type: organism-based; settings: in vivo
[48] = Oral bioavailability in C57BL/6 mouse; assay type: ADME, organism-based; settings: in vivo
Method in brief: as §1

[49] = Toxicity in C57BL/6 mouse assessed as effect on calcium level at 200 mg/kg, po administered as single dose measured after 48 hrs; assay type: organism-based; settings: in vivo
[50] = Toxicity in C57BL/6 mouse assessed as effect on globulin level at 200 mg/kg, po administered as single dose measured after 48 hrs; assay type: organism-based; settings: in vivo
[51] = Toxicity in C57BL/6 mouse assessed as effect on MCH level at 50 mg/kg, po administered as 10 consecutive doses measured after 48 hrs; assay type: organism-based; settings: in vivo
[52] = Toxicity in C57BL/6 mouse assessed as effect on lymphocyte level at 50 mg/kg, po administered as 10 consecutive doses measured after 48 hrs; assay type: organism-based; settings: in vivo
[53] = Toxicity in C57BL/6 mouse assessed as effect on MCV level at 50 mg/kg, po administered as 10 consecutive doses measured after 48 hrs; assay type: organism-based; settings: in vivo
[54] = Toxicity in C57BL/6 mouse assessed as effect on neutrophil level at 50 mg/kg, po administered as 10 consecutive doses measured after 48 hrs; assay type: organism-based; settings: in vivo
[55] = Toxicity in C57BL/6 mouse assessed as effect on RBC level at 50 mg/kg, po administered as 10 consecutive doses measured after 48 hrs; assay type: organism-based; settings: in vivo
[56] = Toxicity in C57BL/6 mouse assessed as effect on CPK level at 50 mg/kg, po administered as 10 consecutive doses measured after 48 hrs; assay type: organism-based; settings: in vivo
[57] = Toxicity in C57BL/6 mouse assessed as effect on HGB level at 50 mg/kg, po administered as 10 consecutive doses measured after 48 hrs; assay type: organism-based; settings: in vivo

For `CCN1C(=O)[C@@H](NC(=O)c2cccc(C(F)(F)F)c2)[C@@H](c2ccc(F)cc2)c2c(C)nn(-c3ccccc3)c21` (relative stereo), which Cmax [1] is on record?
The Cmax was 1.15 µM.

And the F [2]?
Its F is 36%.

What about the AUC at 24 h [3] of the same molecule?
The AUC at 24 h was 23.8 µM·h.

Which results are given for `CCN1C(=O)[C@@H](NC(=O)c2cccc(C(F)(F)F)c2)[C@@H](c2ccc(F)cc2)c2c(CN)nn(-c3ccccc3)c21` (relative stereo)?
Activity [4]: Non-Toxic; Activity [5]: Non-Toxic; Activity [6]: Non-Toxic; Activity [7]: Non-Toxic; Activity [8]: Non-Toxic; Activity [9]: Non-Toxic; Activity [10]: Non-Toxic; Activity [11]: Non-Toxic; Activity [12]: Non-Toxic; Activity [13]: Non-Toxic; Activity [14]: Non-Toxic; Activity [15]: Non-Toxic; Activity [16]: Non-Toxic; Activity [17]: Non-Toxic; Activity [18]: Non-Toxic; Activity [19]: Non-Toxic; Cmax [1]: 6 µM; Activity [20]: Non-Toxic; Activity [21]: Non-Toxic; Activity [22]: Non-Toxic; Activity [23]: Non-Toxic; Activity [24]: Non-Toxic; Activity [25]: Non-Toxic; Activity [26]: Non-Toxic; Activity [27]: Non-Toxic; Activity [28]: Non-Toxic; Activity [29]: Non-Toxic; Activity [30]: Non-Toxic; Activity [31]: Non-Toxic; Activity [32]: Non-Toxic; MTD at 48 h [33]: 200 mg/kg; Activity [34]: Non-Toxic; Activity [35]: Non-Toxic; Activity [36]: Non-Toxic; Activity [37]: Non-Toxic; Activity [38]: Non-Toxic; Activity [39]: Non-Toxic; Activity [40]: Non-Toxic; Activity [41]: Non-Toxic; Activity [42]: Non-Toxic; Activity [43]: Non-Toxic; Activity [44]: Non-Toxic; Activity [45]: Non-Toxic; Activity [46]: Non-Toxic; clearance (in vivo): 20 mL/min/kg; inhibition at 10 µM (HCC95): 100%; MTD at 48 h [47]: 50 mg/kg; bioavailability [48]: 92%; Activity [49]: Non-Toxic; Activity [50]: Non-Toxic; Activity [51]: Non-Toxic; Activity [52]: Non-Toxic; Activity [53]: Non-Toxic; Activity [54]: Non-Toxic; Activity [55]: Non-Toxic; Activity [56]: Non-Toxic; Activity [57]: Non-Toxic
